High-throughput results from PubChem.
Apaf-1 act: activators of human Apaf-1 apoptosome, primary screen, biochemical, DEVD-Rh110 fluorescence, uHTS. 330,000 compounds, 0.31% hits. AID 489031, 2010. activity change, negative = activation, % at 20 µM. Apoptotic protease-activating factor 1 (Homo sapiens), O14727. Apaf-1 apoptosome caspase-3 activation; stronger effect = lower value;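 active means activity change at or below -40% at 20 µM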
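Schedule: 30 min preincubation, 50 min reaction, room temperature / System: biochemical Apaf-1 apoptosome reconstitution / Medium: 20 mM HEPES pH 7.5 with CHAPS, BSA / Evaluation: Caspase-3 cleavage activity downstream of Apaf-1 activation / Detection: Caspase-3-released Rh110 fluorescence, 540 nm emission, 480 nm excitation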
Rh110 interf act: Rh110 fluorescence interference by putative Apaf-1 activators, confirmation, artefact control for Apaf-1 activator project, biochemical, 20 µM | shares compounds with Apaf-1 act | quenched caspase reaction, Ex480/Em540 | fluorescence interference (activity change), % at 20 µM, hits read low | 980 tested, under 10 active;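 active means mean activity change at or below -40% when tested at 20 µM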
Apaf-1 act conf: Apaf-1 activators, single-dose retest, confirmation, biochemical, fluorescence, DEVD-Rh110, 20 µM; 980 compounds, 5% hits; shares compounds with Apaf-1 act; reconstituted apoptosome caspase-3 activity; stronger effect = lower value; activity change, negative = activation, % at 20 µM;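 active means mean activity change at or below -40%, meaning activation of 40% or more, at 20 µM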
Hits are given with their value; n = inactive. A selection follows.

SMILES | Apaf-1 act | others
N#Cc1c(N2CCCC2)nc(N)c2c(N)nc(N3CCCC3)cc12 | n
Cn1c(=O)c2c(nc(CN3CCc4ccccc4C3)n2Cc2cccc(Cl)c2)n(C)c1=O | n
COCCCC/C(=N\OCCN)c1ccc(C(F)(F)F)cc1 | n
O=P(CCCCCCCCCP(=O)(c1ccccc1)c1ccccc1)(c1ccccc1)c1ccccc1 | n
CCOc1ccc(NC(=O)CN(C)S(=O)(=O)c2ccc(-c3ccc(=O)[nH]n3)s2)cc1 | -86.0 | Rh110 interf act=n;Apaf-1 act conf=n
O=C1CCc2ccc(OCCCCN3CCN(c4cccc(Cl)c4Cl)CC3)cc2N1 | n
Fc1ccc(F)c(C2=NNC(=Nc3ccccc3F)SC2)c1 | -45 | Rh110 interf act=n;Apaf-1 act conf=n
Cc1ccc(N=Cc2cccc(O)c2O)c(C)c1 | n
CCN1CCN(c2ccc(NC(=O)c3cc4ccccc4cc3OC)cc2C)CC1 | n
COc1cccc2c1C(=O)c1c(O)c3c(c(O)c1C2=O)C[C@@](O)(C(=O)CO)C[C@@H]3O[C@H]1C[C@H](N)[C@@H](O)[C@H](C)O1 | n
CC(=O)c1ccc(OCC(O)CN2CCN(Cc3ccc4c(c3)OCO4)CC2)cc1 (stereo unspecified) | n
O=C(NNc1cc(N2CCCC2)nc(N2CCCC2)n1)c1ccc([N+](=O)[O-])cc1 | n
Cc1ccc(-n2c(N)c(C(=O)Nc3c(C)n(C)n(-c4ccccc4)c3=O)c3nc4ccccc4nc32)cc1C | n
O=C1C(NS(=O)(=O)c2cccs2)=C(N2CCN(c3cccc(C(F)(F)F)c3)CC2)C(=O)c2ccccc21 | n
O=C(Nc1ccncc1)c1cc(-c2cccc(Br)c2)nc2ccccc12 | n
CCOc1cc(/C=C/c2nc3cc(C)c(C)cc3s2)ccc1OCC(=O)N1CCOCC1 | n
O=C(Nc1ccccc1)c1ccc2nc(-c3ccco3)c(-c3ccco3)nc2c1 | n
CCN(CC)CCOC(=O)c1ccc(N/C=C(/C#N)c2nc(-c3ccc4c(c3)OCO4)cs2)cc1 | n
CC1Cc2ccccc2N1CC(=O)Nc1ccc(S(=O)(=O)N(C)C)cc1 (stereo unspecified) | -444 | Rh110 interf act=n;Apaf-1 act conf=n
COc1ccc(CN(C)C(=O)c2cc(S(=O)(=O)NCc3ccccc3)ccc2C)c(OC)c1 | n
N#Cc1nc(-c2ccco2)oc1N1CCc2ccccc2C1 | n
Cc1ccc(S(=O)(=O)N2CCN(c3ccc([N+](=O)[O-])c4cccnc34)CC2)cc1 | n
O=C1C=C(N2CCCCC2)c2ccccc2C1=O | n
NC1=NC[C@H](Cc2ccc(O)cc2)N1CCCCC1CCCCC1 | n
Cc1ccccc1NC(=S)Nc1cccc2cnccc12 | n
SMILES | Apaf-1 act | others
CN(C)CCCN(C(=O)c1ccc(S(=O)(=O)N2CCCC2)cc1)c1nc2ccc(Br)cc2s1 | n
COC(=O)C1=C(C)N(CC2CC2)C(=NCc2cccc(C(F)(F)F)c2)N[C@H]1c1ccccc1 | n
CCC(CO)Oc1cc(NCc2ccccc2OC)c2ncn(C(C)C)c2c1 (stereo unspecified) | n
CCOC(=O)C1=C(C)Nc2nc(SCC)nn2C1c1ccc(OC)cc1 (stereo unspecified) | -55.6 | Rh110 interf act=n;Apaf-1 act conf=n
COc1cc2c(C#N)c(N3CCCC3)nc(N)c2c(N)n1 | n
c1ccc2c(C[C@@H]3CNCCN3CCCCC3CCCCC3)cccc2c1 | n
CCCCCCCCCCCCCCCC[n+]1cccc(C(=O)N(CC)CC)c1 | n
CNC(=O)NCC12CC3CC(CC(C3)C1)C2 | -293 | Rh110 interf act=n;Apaf-1 act conf=n
O=C(N/N=C/c1ccccn1)c1cccc(S(=O)(=O)N2CCCC2)c1 | -587 | Rh110 interf act=n;Apaf-1 act conf=n
Cc1cccc(CN2C(=O)/C(=C\c3ccc(C(=O)NCCCN4CCN(C)CC4)cc3)Oc3ccccc32)c1 | n
NC(=O)CC1Nc2cccc3cccc(c23)NC1=O (stereo unspecified) | n
Oc1ccc(/C=N\Nc2cc(N3CCOCC3)nc(N3CCOCC3)n2)c(O)c1 | n
CCOC(=O)C1=C(c2ccccc2)NC(N)=NC1c1ccc(OCc2ccc(C(=O)OC)cc2)cc1 (stereo unspecified) | n
CCOC(=O)C1CCCN(C2CCN(Cc3nc(Cc4ccccc4)no3)CC2)C1 (stereo unspecified) | -72 | Rh110 interf act=n;Apaf-1 act conf=n
CCCCN(C)C1=CC2=CC(=C(C#N)C#N)CCC2CC1 (stereo unspecified) | -76 | Rh110 interf act=-659;Apaf-1 act conf=n
COc1cc(/C=C2\C(=O)N(CCC#N)N=C2C)ccc1OCC(=O)Nc1ccccc1 | n
CCOC(=O)C(C(=O)OCC)c1cc(Br)c2noc3c2c1C(=O)c1ccccc1-3 | n
C1CCC(C(CC2CCCCN2)C2CCCCC2)CC1 (stereo unspecified) | n
CC(=O)CCc1ccc(OCC(O)CNC2CCCc3ccccc32)cc1 (stereo unspecified) | n
O=C(c1ccc(F)cc1)[C@@H]1[C@@H](C(=O)c2ccccc2)[C@@]2(C(=O)Nc3ccccc32)[C@H]2c3ccccc3C=CN12 | n
COc1ccc2[nH]c3c(c2c1)CCN1C(=O)C(CC(=O)NCCC2=CCCCC2)C[C@H](C(=O)N2CCOCC2)[C@@]31CCC1CCCC1 (stereo partly specified) | n
CC1=CC(C)(C)N2C(=O)C(=Nc3ccc(O)cc3)c3cccc1c32 | n
Oc1cccc2c(NC(=S)Nc3ccc(OC(F)F)cc3)cccc12 | n
Cc1cc(C)c2sc(N(CCCN(C)C)C(=O)c3ccc(S(=O)(=O)N(C)C4CCCCC4)cc3)nc2c1 | n
CCC1CCc2sc(C(=O)NCC(c3ccc(OC)cc3)N3CCCC3)cc2C1 (stereo unspecified) | n
SMILES | Apaf-1 act | others
COc1ccc(NCc2cc3cc(OC)ccc3[nH]c2=O)cc1 | n
CC(C)(C)OC(=O)NCCCCCNC(=O)c1nc[nH]c1C(=O)NCCCCCNC(=O)OC(C)(C)C | -50 | Rh110 interf act=n;Apaf-1 act conf=n
COc1ccc(C2CC(=O)N3CN(c4ccc(C)c(Cl)c4)CSC3=C2C#N)cc1 (stereo unspecified) | n
COc1ccc(CN2CC(C(=O)NCc3cccc(OC)c3)CC2=O)cc1 (stereo unspecified) | n
O=C1C=C(Nc2ccccc2O)c2ccccc2C1=O | n
CCN(CC)CCN(C(=O)c1ccc(C(C)=O)cc1)c1nc2ccc(Cl)cc2s1 | -329 | Rh110 interf act=n;Apaf-1 act conf=n
CN1C(C(=O)NCC2CC2)CC2Cn3c(nc4cc5ccccc5cc43)C21 (stereo unspecified) | n
COc1ccc2nc3cccc(OC)c3nc2c1 | n
COc1ccc(N2CCCn3c2nc2c3c(=O)n(Cc3ccc(C)cc3)c(=O)n2C)c(OC)c1 | -100 | Rh110 interf act=n;Apaf-1 act conf=n
CCc1ccc(OCCNc2cc(N3CCNC(C)C3)ccc2[N+](=O)[O-])cc1 (stereo unspecified) | n
C/C(=N\NC(=O)c1ccc(NS(=O)(=O)c2cccs2)cc1)c1ccc(Cl)cc1 | -46 | Rh110 interf act=n;Apaf-1 act conf=n
COc1ccc(/C(O)=C2/C(=O)C(=O)N(Cc3ccco3)C2c2cccs2)cc1 (stereo unspecified) | -63.6 | Rh110 interf act=n;Apaf-1 act conf=n
Cc1cc(C)nc(-n2nc(C)cc2NC(=O)CN2CCc3ccccc3C2)n1 | n
Clc1cccc(CSc2nnc(-c3ccccn3)n2Cc2ccco2)c1 | n
Cc1ccc(-c2nc3ncccn3c2NC(=O)C2CC2)cc1 | -52 | Rh110 interf act=n;Apaf-1 act conf=n
CCCCCCSc1cc(-c2nc3ccc(C)cn3c2NCCCC)ccc1OC | n
